Measured values published in ChEMBL document CHEMBL1140866, “New pyrazoline bearing 4(3H)-quinazolinone inhibitors of monoamine oxidase: synthesis, biological evaluation, and structural determinants of MAO-A and MAO-B selectivity” (Bioorg Med Chem, 2009).

Assays:
[1] = target: T1, Amine oxidase [flavin-containing] A (Rattus norvegicus, UniProt P21396); test: Inhibition of MAO-A in rat liver homogenate after 60 mins by Lineweaver-Burke plot; assay type: tissue-based; details: for Activity: rat, 1 h, TDE = time-dependent effect
T1 sequence (P21396 whole entry): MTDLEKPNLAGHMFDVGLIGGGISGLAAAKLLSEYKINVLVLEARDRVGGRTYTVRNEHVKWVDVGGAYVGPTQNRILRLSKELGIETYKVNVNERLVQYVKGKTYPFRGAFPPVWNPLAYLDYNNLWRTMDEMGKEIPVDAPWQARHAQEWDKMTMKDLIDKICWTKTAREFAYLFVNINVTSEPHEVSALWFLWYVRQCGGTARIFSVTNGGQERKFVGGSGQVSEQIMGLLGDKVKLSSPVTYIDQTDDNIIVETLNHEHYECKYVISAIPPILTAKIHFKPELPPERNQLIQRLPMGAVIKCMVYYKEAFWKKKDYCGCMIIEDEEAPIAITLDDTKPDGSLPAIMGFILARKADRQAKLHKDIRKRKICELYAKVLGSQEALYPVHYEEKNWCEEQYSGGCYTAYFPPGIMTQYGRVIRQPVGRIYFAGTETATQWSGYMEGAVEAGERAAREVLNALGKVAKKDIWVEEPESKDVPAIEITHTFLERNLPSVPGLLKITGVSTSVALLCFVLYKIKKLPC

[2] = system: Mus musculus; test: Anxiolytic activity in albino mouse assessed as total number of entries into arms at 100 mg/kg, ip by plus-maze test; assay type: functional; details: route intraperitoneal
In short: (§1)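 Mice given compounds i.p. at 100 mg/kg in DMSO/water (1:4), about 0.1 mL, 1 h before testing; controls got 0.1 mL vehicle; n = 7–8. Housed eight per cage, 20 ± 2 °C, 12 h light/dark. Each animal did the plus-maze first, then forced swim.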

[3] = target: T2, Amine oxidase [flavin-containing] B (Rattus norvegicus, UniProt P19643); test: Inhibition of MAO-B in rat liver homogenate after 60 mins by Lineweaver-Burke plot; assay type: tissue-based; details: for Activity: rat, 1 h, TDE = time-dependent effect
T2 sequence (P19643 whole entry): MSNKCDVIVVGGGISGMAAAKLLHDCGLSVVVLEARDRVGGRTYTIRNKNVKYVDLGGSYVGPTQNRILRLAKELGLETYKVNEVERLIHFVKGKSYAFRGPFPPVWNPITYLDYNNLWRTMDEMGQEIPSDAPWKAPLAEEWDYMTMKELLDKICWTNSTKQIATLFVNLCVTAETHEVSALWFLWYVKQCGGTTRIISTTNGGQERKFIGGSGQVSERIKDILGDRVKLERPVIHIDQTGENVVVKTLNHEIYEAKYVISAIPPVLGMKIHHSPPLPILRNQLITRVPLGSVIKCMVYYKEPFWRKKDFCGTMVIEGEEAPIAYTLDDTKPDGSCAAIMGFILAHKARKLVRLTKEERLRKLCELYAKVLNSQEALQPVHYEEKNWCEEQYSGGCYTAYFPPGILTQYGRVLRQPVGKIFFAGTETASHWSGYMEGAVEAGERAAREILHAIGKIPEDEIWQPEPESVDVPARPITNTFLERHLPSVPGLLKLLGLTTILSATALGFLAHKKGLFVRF

[4] = target: T1, Amine oxidase [flavin-containing] A; test: Inhibition of MAO-A in rat liver homogenate after 60 mins by residual activity plot; assay type: tissue-based
[5] = system: Mus musculus; test: Anxiolytic activity in albino mouse assessed as time spent on closed arm at 100 mg/kg, ip by plus-maze test; assay type: functional; design: unit not given here; details: route intraperitoneal; in short: as §1
[6] = system: Mus musculus; test: Antidepressant activity in albino mouse assessed as immobility time at 100 mg/kg, ip by forced swim test; assay type: functional; details: route intraperitoneal; in short: as §1
[7] = target: T2, Amine oxidase [flavin-containing] B; test: Inhibition of MAO-B in rat liver homogenate after 60 mins by residual activity plot; assay type: tissue-based

| SMILES | Ki [1] | Activity [1] | Ki [3] | Activity [3] | IC50 [4] | IC50 [7] | arm entries [2] | Activity [5] | Activity [6] |
| --- | --- | --- | --- | --- | --- | --- | --- | --- | --- |
| Cn1c(N/N=C(/C=C/c2cccc(Cl)c2)c2ccccc2)nc2ccccc2c1=O | 5.1 µM | tde | 0.16 µM | tde | 468 µM | 1.15 µM | 3.15 entries | 246.87 | 54.57% |
| Cc1ccc(C2=NN(c3nc4ccccc4c(=O)n3C)C(c3cccs3)C2)cc1 (stereo unspecified) | 130 µM | tde | 90.7 µM | tde | 415 µM | 70.8 µM | 5.14 entries | 188.14 | 74.14% |
| COc1ccc(/C=C/C(=N/Nc2nc3ccccc3c(=O)n2C)c2ccccc2)cc1OC | 90.7 µM | tde | 65.1 µM | tde | 68 µM | 470 µM | 5.63 entries | 209.63 | 130.57% |
| COc1ccc(C2=NN(c3nc4ccccc4c(=O)n3C)C(c3ccco3)C2)cc1 (stereo unspecified) | 6.8 µM | tde | 1.48 µM | tde | 418 µM | 2.03 µM | 5.57 entries | 226 | 69% |
| Cn1c(=S)[nH]c2ccccc2c1=O | 30.2 µM | tde | 78.3 µM | tde | 3.42 µM | 120 µM | – | – | – |
| Cn1c(N2N=C(c3ccc(Cl)cc3)CC2c2cccs2)nc2ccccc2c1=O (stereo unspecified) | 65.3 µM | tde | 25.6 µM | tde | 420 µM | 27.6 µM | 2.29 entries | 244.5 | 61.83% |
| Cc1ccc(C2=NN(c3nc4ccccc4c(=O)n3C)C(c3ccco3)C2)cc1 (stereo unspecified) | 140 µM | tde | 88.6 µM | tde | 410 µM | 77.1 µM | 9 entries | 208.57 | 64% |
| Cn1c(N2N=C(c3ccccc3)CC2c2ccc(Cl)cc2)nc2ccccc2c1=O (stereo unspecified) | 2.7 µM | tde | 18.4 µM | tde | 3.7 µM | 416 µM | 4.12 entries | 154.75 | 42.37% |
| Cn1c(N2N=C(c3ccccc3)CC2c2cccc(Cl)c2)nc2ccccc2c1=O (stereo unspecified) | 0.9 µM | tde | 5.8 µM | tde | 1.02 µM | 400 µM | 3.75 entries | 218.25 | 26.25% |
| Cn1c(N2N=C(c3ccc(Cl)cc3)CC2c2ccco2)nc2ccccc2c1=O (stereo unspecified) | 28.7 µM | tde | 9.25 µM | tde | 450 µM | 7.22 µM | 4.86 entries | 204 | 74% |
| Cn1c(NN)nc2ccccc2c1=O | 25.2 µM | tde | 18.6 µM | tde | 37.4 µM | 21.2 µM | – | – | – |
| Cn1c(N/N=C(/C=C/c2ccccc2)c2ccccc2)nc2ccccc2c1=O | 34.2 µM | tde | 70.5 µM | tde | 35.1 µM | 415 µM | 5.37 entries | 191 | 55.43% |
| Cn1c(N/N=C(/C=C/c2ccc(Br)cc2)c2ccccc2)nc2ccccc2c1=O | 40.3 µM | tde | 69.6 µM | tde | 30.5 µM | 487 µM | 3.87 entries | 218.71 | 65.57% |
| Cn1c(N/N=C(/C=C/c2ccc(Cl)cc2)c2ccccc2)nc2ccccc2c1=O | 1.05 µM | tde | 7.8 µM | tde | 3.56 µM | 378 µM | 2.51 entries | 284.2 | 125.86% |
| Cn1c(N2N=C(c3ccccc3)CC2c2ccccc2)nc2ccccc2c1=O (stereo unspecified) | 9.9 µM | tde | 25.2 µM | tde | 9.46 µM | 410 µM | 4.37 entries | 222.27 | 27% |
| COc1ccc(C2=NN(c3nc4ccccc4c(=O)n3C)C(c3cccs3)C2)cc1 (stereo unspecified) | 25.3 µM | tde | 16.3 µM | tde | 440 µM | 15.2 µM | 5.13 entries | 248.5 | 61.13% |
| C#CCN(C)Cc1ccccc1 [PARGYLINE] | 8.5 µM | – | 3.36 µM | – | – | – | – | – | – |

Second part, led by results:

| Ki [1] | Activity [1] | Ki [3] | Activity [3] | IC50 [4] | IC50 [7] | SMILES | arm entries [2] | Activity [5] | Activity [6] |
| --- | --- | --- | --- | --- | --- | --- | --- | --- | --- |
| 80.1 µM | tde | 125 µM | tde | 31.6 µM | 400 µM | Cn1c(N/N=C(/C=C/c2ccco2)c2ccc(Cl)cc2)nc2ccccc2c1=O | 6.75 entries | 219.5 | 67.88% |
| 70.3 µM | tde | 90.5 µM | tde | 34.2 µM | 419 µM | COc1ccc(C(/C=C/c2ccco2)=N\Nc2nc3ccccc3c(=O)n2C)cc1 | 4.63 entries | 237.25 | 80.38% |
| 30.2 µM | tde | 64.6 µM | tde | 30.5 µM | 470 µM | Cc1ccc(/C=C/C(=N/Nc2nc3ccccc3c(=O)n2C)c2ccccc2)cc1 | 6.37 entries | 216.12 | 79.25% |
| 80.1 µM | tde | 30.6 µM | tde | 29 µM | 429 µM | CCOc1ccc(/C=C/C(=N/Nc2nc3ccccc3c(=O)n2C)c2ccccc2)cc1 | 5.75 entries | 218.88 | 90.23% |
| 1.15 µM | tde | 10.6 µM | tde | 9.05 µM | 399 µM | COc1ccc(/C=C/C(=N/Nc2nc3ccccc3c(=O)n2C)c2ccccc2)cc1 | 4.5 entries | 225.38 | 86.75% |
| 190 µM | tde | 188 µM | tde | 33.2 µM | 419 µM | Cc1ccc(C(/C=C/c2cccs2)=N\Nc2nc3ccccc3c(=O)n2C)cc1 | 5.57 entries | 204.71 | 65.57% |
| 28.2 µM | tde | 69.1 µM | tde | 28 µM | 416 µM | Cn1c(N/N=C(/C=C/c2cccs2)c2ccc(Cl)cc2)nc2ccccc2c1=O | 8.5 entries | 162.17 | 50.39% |
| 185 µM | tde | 184 µM | tde | 27.2 µM | 299 µM | COc1ccc(C(/C=C/c2cccs2)=N\Nc2nc3ccccc3c(=O)n2C)cc1 | 8 entries | 206.29 | 49.29% |
| 181 µM | tde | 179 µM | tde | 90.8 µM | 320 µM | Cc1ccc(C(/C=C/c2ccco2)=N\Nc2nc3ccccc3c(=O)n2C)cc1 | 5.14 entries | 238.67 | 82.43% |
